Shown are actives, neighbours in structure and some others; about 3.5% of the full set was active somewhere.
MrgX1 antag: antagonists of human MrgX1 receptor, primary screen, HEK293 cells, Fluo-4 calcium flux; Mas-related G-protein coupled receptor member X1 (Homo sapiens), Q96LB2; BAM8-22 antagonism; stronger effect = lower value; B-score at 10 µM; actives 1.3% (n = 310,000); AID 588676, 2011;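 active = calcium-response B-score plate-corrected more than 3 library SD below zero, starting fluorescence within 5 deviations, no agonist response on first addition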;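 note: peak minus trough fluorescence over baseline after final BAM8-22 challenge near maximal dose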
Target sequence (Q96LB2 whole entry, looked up): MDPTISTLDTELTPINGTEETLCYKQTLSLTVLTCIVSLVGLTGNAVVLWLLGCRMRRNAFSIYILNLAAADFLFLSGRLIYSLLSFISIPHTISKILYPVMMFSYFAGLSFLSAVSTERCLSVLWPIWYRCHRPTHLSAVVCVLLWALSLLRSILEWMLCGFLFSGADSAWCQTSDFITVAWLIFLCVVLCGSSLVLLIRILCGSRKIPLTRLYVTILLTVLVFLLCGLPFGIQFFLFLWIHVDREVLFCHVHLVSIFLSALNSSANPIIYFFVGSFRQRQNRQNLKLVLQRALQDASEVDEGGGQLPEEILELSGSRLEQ
RGS4 pot: RGS4 potentiators or activators, primary screen, cell-based, HEK293 M3R inducible RGS4, calcium flux. AID 463111, 2010. carbachol calcium flux Fluo4; stronger effect = lower value. B-score at 10 µM. actives 0.92% (n = 310,000);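 active = B-score of the integrated calcium signal more than 4 SD below the library mean, with starting fluorescence not abnormally high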;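 note: negative B-score means reduced calcium response which marks RGS4 activation or potentiation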
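Assay system: HEK293 FlpIn-TREx cells, stable M3R, doxycycline-inducible RGS4 / Probe or stimulus: carbachol, ECmax concentration / Times: overnight RGS4 induction, 30 min dye load 37 °C, 20 min compound RT / Signal: kinetic calcium fluorescence imaging with Fluo4-AM dye, 2 µM / Measure: Agonist-evoked peak-minus-minimum fluorescence over baseline, integrated ratio, B score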
MrgX1 agonist: agonists of human MrgX1 receptor, primary screen, HEK293 cells, Fluo-4 calcium flux; actives 0.44% (n = 310,000); B-score at 10 µM; Mas-related G-protein coupled receptor member X1 (Homo sapiens), Q96LB2; Fluo-4 calcium fluorescence, agonist mode; stronger effect = higher value;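 active = calcium response B-score plate-corrected fluorescence ratio at least 3 library SD, with starting fluorescence B-score inside 5 SD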
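Assay system: MrgX1-expressing HEK293 cells / Amount: fifteen thousand cells per well / Doses: test compound in the initial addition of three / Timing: cells plated overnight, dye loaded 0.5 h 37 °C, 0.5 h room temperature / Technique: kinetic calcium dye fluorescence, Fluo-4 NW / Control set: positive and negative controls per plate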
MrgX1 PAM: positive allosteric modulators of MrgX1, primary screen, HEK293 cells, Fluo-4 calcium flux; actives 0.63% (n = 310,000); B-score at 10 µM; FDSS; stronger effect = higher value; AID 588675, 2011;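 active = plate-corrected calcium response at least 3 library SD above typical, normal starting fluorescence, not activating the receptor alone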;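 note: compound read alongside a low EC10 to EC30 dose of BAM8-22 agonist; peak minus trough fluorescence over baseline measured at the second addition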
RGS4 block: RGS4 inhibitors, primary screen, cell-based, HEK293 M3R inducible RGS4, calcium flux; Fluo-4 calcium flux; stronger effect = higher value; triggered by carbachol at its EC20; B-score at 10 µM; actives 0.45% (n = 310,000);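 active = B-score, a plate-corrected calcium signal, over three deviations above library mean, with baseline fluorescence within five deviations of library mean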;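 note: RGS4 expression induced by doxycycline in cells with stable M3 receptor; B-score is computed from the integrated fluorescence ratio over baseline after carbachol; higher B-score means a larger calcium signal and so more RGS4 inhibition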
Target sequence (P49798 whole entry, looked up): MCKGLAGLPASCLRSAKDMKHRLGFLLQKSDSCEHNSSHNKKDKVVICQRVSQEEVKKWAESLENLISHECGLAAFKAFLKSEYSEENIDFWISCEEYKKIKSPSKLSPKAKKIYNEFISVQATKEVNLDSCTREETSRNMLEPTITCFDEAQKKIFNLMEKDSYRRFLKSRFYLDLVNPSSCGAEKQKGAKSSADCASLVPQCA
RGS4 inh valid: enhanced carbachol calcium response, M3R/RGS4 cells, RGS4 inhibitor project, cell-based, validation screen, HEK293 M3R/RGS4, calcium flux. shares compounds with RGS4 block. carbachol calcium Fluo-4 fluorescence; carbachol added at its EC20; 0 = buffer wells, 100 = carbachol control. calcium response, % at 10 µM. actives 65% (n = 1,700). AID 492999, 2010;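 active = duplicate-averaged calcium response above the buffer-only control mean plus 5 SD of those controls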;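 note: integrated fluorescence ratio F max minus min over baseline F0; higher response in RGS4-induced cells means RGS4 inhibition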
M3R Ca ctr: carbachol calcium response in non-induced M3R cells, confirmation, counter-screen for RGS4 inhibitor project, cell-based, HEK293 M3R; carbachol calcium Fluo-4; submaximal (EC20) carbachol stimulus; buffer wells 0%, carbachol control wells 100%; actives 20% (n = 1,900); shares compounds with RGS4 block; activity (percent), % at 10 µM; call rule not given here;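 note: RGS4 induction absent so cells express M3R without RGS4; higher means more calcium signal and flags a non-specific hit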
RGS4 inh ctr2: signal in non-induced cells without carbachol, RGS4 inhibitor counter-screen. shares compounds with RGS4 block. HEK293 M3R/RGS4 non-induced, Fluo-4 calcium, no carbachol; normalised: buffer wells 0%, carbachol wells 100%. calcium response (agonist-mode artifact), % at 10 µM. actives 22% (n = 1,900);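 active = duplicate-averaged calcium rise in uninduced cells above buffer wells' mean plus 5 SD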
Large screens that a line does not name were inactive (follow-up assays come after a bar, where shown).

CC(=O)N1N=C(c2c(-c3ccccc3)c3cc(Br)ccc3[nH]c2=O)CC1c1ccco1 (stereo unspecified)	RGS4 block 7.5 | RGS4 inh valid 20% | M3R Ca ctr inactive | RGS4 inh ctr2 inactive
CCOC(=O)CSc1nnc(CNc2ccc(Cl)cc2)n1-c1ccccc1	none
COc1cc(/C=C2/C(=O)NN(c3cccc(F)c3)C2=O)ccc1OC(=O)c1ccco1	none | M3R Ca ctr inactive | RGS4 inh ctr2 inactive
COc1ccc(C2CC(c3cccs3)=NN2S(=O)(=O)c2ccc(C)cc2)cc1 (stereo unspecified)	RGS4 block 6.22 | RGS4 inh valid 17.0% | M3R Ca ctr inactive | RGS4 inh ctr2 inactive
Cc1cccc(N=N/C(=C\O)C(=O)c2ccc(Br)cc2)c1	RGS4 block 5.3 | RGS4 inh valid 26% | M3R Ca ctr inactive | RGS4 inh ctr2 inactive
CCOC(=O)[C@@H]1[C@H]2COc3ccccc3[C@@H]2N2C(=O)N(c3ccc(F)cc3)C(=O)[C@@]12C	none | RGS4 inh valid inactive | M3R Ca ctr 38% | RGS4 inh ctr2 inactive
O=C(O)CSc1nc(-c2ccc(Cl)cc2)nc2c1oc1ccccc12	RGS4 block 4.8 | RGS4 inh valid 9.0% | M3R Ca ctr inactive | RGS4 inh ctr2 7.0%
CCC(=O)Nc1ccc2c(c1)nc(CCNC(=O)c1ccco1)n2C	none | M3R Ca ctr inactive | RGS4 inh ctr2 inactive
Nc1ccc(N2CCCCC2)c(Cl)c1	none
O=C(C1CCC(Cn2c(=S)[nH]c3ccccc3c2=O)CC1)N1CCOCC1 (stereo unspecified)	none
O=C(/C=C/c1ccc([N+](=O)[O-])cc1)c1ccco1	RGS4 block 11 | RGS4 inh valid 12% | M3R Ca ctr inactive | RGS4 inh ctr2 inactive
CCCc1nn2c(=O)cc(CSCC(=O)Nc3ccc(OC)cc3)nc2s1	none
Cc1cccc(NC2=NC(=S)N(c3cccc(C(=O)O)c3)C23CCCCC3)c1	none
CCOC(=O)C1=C(C)N=c2s/c(=C\c3ccncc3)c(=O)n2C1c1ccc2c(c1)OCO2 (stereo unspecified)	RGS4 block 4.7 | RGS4 inh valid 16% | M3R Ca ctr 44% | RGS4 inh ctr2 16%
Cc1ccc2c(c1)c1c(n2C)-c2[nH]ncc2CC1	RGS4 block 5.5 | RGS4 inh valid 17.5% | M3R Ca ctr inactive | RGS4 inh ctr2 inactive
CCCn1c(C(C)Nc2nc(-c3cccc(Br)c3)cs2)nc2ccccc21 (stereo unspecified)	none | M3R Ca ctr inactive | RGS4 inh ctr2 inactive
CC1Cc2ccccc2N1S(=O)(=O)c1cccc(C(=O)NCCCO)c1 (stereo unspecified)	none
Cc1ccc(-c2csc(Nc3ccccn3)n2)cc1	RGS4 block 9.1 | RGS4 inh valid inactive | M3R Ca ctr inactive | RGS4 inh ctr2 inactive
Cc1ccc2nc(-c3ccc(N)cc3)sc2c1	RGS4 block 5.6 | RGS4 inh valid 16% | M3R Ca ctr inactive | RGS4 inh ctr2 inactive
Cc1ccc(Cl)cc1NC(=O)COC(=O)CC1CC2CCC1C2 (stereo unspecified)	none
CCc1nnc(NC(=O)C2CCCN2C(=O)Nc2ccc(Cl)cc2)s1 (stereo unspecified)	none
O=C(Nc1nc(-c2ccc(Cl)s2)cs1)c1ccco1	RGS4 block 6.5 | RGS4 inh valid 14% | M3R Ca ctr inactive | RGS4 inh ctr2 inactive
CC(OC(=O)CCCC(=O)Nc1ccc(F)cc1)C(=O)c1ccccc1 (stereo unspecified)	none

Source: PubChem BioAssay (Johns Hopkins Ion Channel Center)
